Assay results pooled from the literature.
Protocols differ between the studies behind these lines.
Target: Aurora kinase C (AURKC, Homo sapiens, UniProt Q9UQB9)
Residues used in one study (Q9UQB9 1-309): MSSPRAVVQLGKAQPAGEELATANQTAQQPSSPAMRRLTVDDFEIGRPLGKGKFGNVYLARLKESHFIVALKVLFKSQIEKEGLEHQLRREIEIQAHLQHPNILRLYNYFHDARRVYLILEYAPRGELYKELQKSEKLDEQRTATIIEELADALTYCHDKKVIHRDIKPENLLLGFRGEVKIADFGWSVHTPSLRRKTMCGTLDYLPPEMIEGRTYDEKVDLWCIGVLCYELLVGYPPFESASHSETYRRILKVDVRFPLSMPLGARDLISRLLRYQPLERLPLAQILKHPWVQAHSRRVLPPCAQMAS

SMILES	test	setting	quantity	value
COc1ccc2oc(-c3ccc4nc(N)oc4c3)c/c(=N\c3ccccc3NC(=O)CCN)c2c1	binding	1 µM	remaining binding	106%
Cc1ccc(NC(=O)c2ccnc(C(F)(F)F)c2)cc1-c1cc(OCCO)nc(N2CCOCC2)c1	binding, competition with immobilised ligand	1 µM	remaining binding	83%
C[C@]1(O)CCCN(c2nc(Nc3ccc(S(=O)(=O)N[C@H]4CC[C@H](CN5CCN(c6ccc(C7CCC(=O)NC7=O)cc6F)CC5)CC4)cc3F)ncc2C(F)(F)F)C1 (stereo partly shown)	binding, competition with immobilised ligand	1 µM	remaining binding	97%
CC(C)S(=O)(=O)c1ccc2nccc(Nc3ccc4sc(C5CCCC5)nc4c3)c2c1	enzyme activity, inhibitor	1 µM	activity vs control	101%
CO[C@@H]1[C@H](N(C)C(=O)c2ccccc2)C[C@H]2O[C@]1(C)n1c3ccccc3c3c4c(c5c6ccccc6n2c5c31)C(=O)NC4	enzyme activity, inhibitor	1 µM	inhibition	99%
COc1ccc2[nH]c3c4[nH]c5ccc(OC)cc5c4c4c(c3c2c1)C(=O)NC4=O	binding, competition with immobilised ligand	1 µM	remaining binding	17%
CC#CC(=O)N1CCC[C@H]1c1nc(-c2ccc(C(=O)Nc3ccccn3)cc2)c2c(N)nccn12	enzyme activity, inhibitor	1 µM	inhibition	18%
C1=C/COCc2cc(ccc2OCCN2CCCC2)Nc2nccc(n2)-c2cccc(c2)COC/1	binding	0.1 µM	remaining binding	96%
CNS(=O)(=O)c1ccc(Nc2ncc(C(F)(F)F)c(N3CCC[C@](C)(O)C3)n2)c(C)c1	binding, competition with immobilised ligand	1 µM	remaining binding	37%
CCCCC(=O)Nc1ccc(-c2ccc3ncn(CCC)c(=O)c3c2)cn1	binding, competition with immobilised ligand	0.5 µM	remaining binding	83%
